Results from ChEMBL document CHEMBL4680332, “Lead optimization of 2-hydroxymethyl imidazoles as non-hydroxamate LpxC inhibitors: Discovery of TP0586532” (Bioorg Med Chem, 2021).
In brackets after ≈: the same amount, converted by molar mass.

How the values were obtained:
[1] = tested on: Escherichia coli; experiment: Antibacterial activity against Escherichia coli ATCC 25922 by CLSI based broth microdilution method; assay type: functional
Outline: (§1)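 Broth microdilution MIC per CLSI method; E. coli ATCC 25922 and K. pneumoniae ATCC 13883.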

[2] = tested on: Klebsiella pneumoniae; experiment: Antibacterial activity against Klebsiella pneumonia ATCC 13883 by CLSI based broth microdilution method; assay type: functional; outline: as §1
[3] = Inhibition of Escherichia coli LpxC using DP-3-0-(R-3-hydroxymyristoy1)-N-acetylglucosamine as substrate incubated for 120 mins by fluorescamine assay
[4] = Protein binding in human serum at 1 ug/ml incubated for 4 hrs by LC-MS/MS analysis; assay type: ADME, cell-free; settings: at 1 µg/mL, read-out: PB (converted)
Outline: (§2)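 Equilibrium dialysis at 1 µg/mL final in pooled male ICR mouse serum or human volunteer serum (no anticoagulant). Dialyzed against 50 mM sodium phosphate buffer at 37 °C for 4 h (5% CO2, MWCO 12000–14000). Compound on each side measured by LC-MS/MS; binding % = (Cs−Cb)/Cs×100.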

[5] = Protein binding in ICR mouse serum at 1 ug/ml incubated for 4 hrs by LC-MS/MS analysis; assay type: ADME, cell-free; settings: at 1 µg/mL, read-out: PB (converted); outline: as §2
[6] = tested on: Klebsiella pneumoniae; experiment: In vivo antibacterial activity against Klebsiella pneumonia ATCC BAA-2343 infected in ICR mouse assessed as reduction in bacterial burden in lung at 50 mg/kg, sc administered after 2 hrs of infection and measured after 26 hrs of infection; assay type: functional; settings: time 24 hrs
Outline: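 Female ICR mice (5 weeks) made neutropenic with cyclophosphamide ip, 150 and 100 mg/kg at days −4 and −1. Intranasal inoculation with 1.5–1.9 × 10^6 CFU. Compound in 10w/v% HP-β-CD given sc 2 h post-infection (n = 5). Lung viable counts at 2 h (control) and 26 h; mean log change versus start of therapy.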

[7] = Toxicity in iv dosed ICR mouse assessed as maximum tolerated dose; assay type: organism-based; settings: in vivo
Outline: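 Exploratory MTD study in male ICR mice (n = 2): a single intravenous tail-vein injection at dose levels of up to 200 mg/kg.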

[8] = tested on: Klebsiella pneumoniae; experiment: In vivo antibacterial activity against Klebsiella pneumonia 4102 infected in ICR mouse assessed as mouse survival rate at 25 mg/kg, sc administered once after 1 hr of infection and observed for 7 days relative to control; assay type: functional; settings: time 7 day
Outline: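 Four-week-old male ICR mice given K. pneumoniae 4102 intraperitoneally (3.8–5.5 × 10^6 CFU/mouse) in 0.5 mL suspension with 3w/v% mucin. Compound in 10w/v% HP-β-CD, single subcutaneous dose 1 h post-inoculation (n = 6). Survival followed for 7 days.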

[9] = Cardiotoxicity in iv dosed Hartley guinea pig assessed as increase in QT prolongation measured after 30 mins; assay type: toxicity, organism-based, Cavia porcellus; settings: in vivo, 0.5 h
Outline: (§3)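 Guinea pigs (6–7 weeks) anesthetized with pentobarbital 60 mg/kg ip, then infused iv at 8 mg/kg/h; ventilated at 15 mL/kg, 60/min. Vehicle (11w/v% SBE-β-CD, pH4) or compound infused via jugular vein for 30 min. Carotid arterial pressure and ECG recorded; QT corrected by Bazett. Heart rate, QTc, SBP and DBP expressed as change from baseline.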

[10] = Cardiotoxicity in iv dosed Hartley guinea pig assessed as decrease in heart rate measured after 30 mins; assay type: toxicity, organism-based, Cavia porcellus; settings: in vivo, 0.5 h; outline: as §3
[11] = Cardiotoxicity in iv dosed Hartley guinea pig assessed as decrease in blood pressure measured after 30 mins; assay type: toxicity, organism-based, Cavia porcellus; settings: in vivo, 0.5 h; outline: as §3
[12] = Plasma concentration in Hartley guinea pig at 180 mg/kg, iv measured after 30 mins by LC-MS/MS analysis; assay type: ADME, organism-based, Cavia porcellus
Outline: (§4)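 Anesthetized guinea pigs received a 30-min iv infusion. Blood was taken at the end of infusion and centrifuged, and plasma concentration (C30min) was measured by LC-MS/MS.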

[13] = Free plasma concentration in Hartley guinea pig serum assessed as fraction unbound at 180 mg/kg, iv measured after 30 mins by LC-MS/MS analysis; assay type: ADME, organism-based, Cavia porcellus; settings: in vivo, 0.5 h
Outline: (§5)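 Unbound plasma concentration at end of 30-min iv infusion in anesthetized guinea pigs: LC-MS/MS plasma C30min multiplied by fraction unbound, with plasma fu assumed equal to serum fu (equilibrium dialysis, 500 µg/mL in guinea pig serum).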

[14] = Plasma concentration in Hartley guinea pig at 60 mg/kg, iv measured after 30 mins by LC-MS/MS analysis; assay type: ADME, organism-based, Cavia porcellus; outline: as §4
[15] = Free plasma concentration in Hartley guinea pig serum assessed as fraction unbound at 60 mg/kg, iv measured after 30 mins by LC-MS/MS analysis; assay type: ADME, organism-based, Cavia porcellus; settings: in vivo, 0.5 h; outline: as §5
[16] = Plasma concentration in Hartley guinea pig at 135 mg/kg, iv measured after 30 mins by LC-MS/MS analysis; assay type: ADME, organism-based, Cavia porcellus; outline: as §4
[17] = Free plasma concentration in Hartley guinea pig serum assessed as fraction unbound at 135 mg/kg, iv measured after 30 mins by LC-MS/MS analysis; assay type: ADME, organism-based, Cavia porcellus; settings: in vivo, 0.5 h; outline: as §5
[18] = Cardiotoxicity in Hartley guinea pig assessed as decrease in blood pressure at 150 mg/kg, iv measured after 30 mins; assay type: toxicity, organism-based, Cavia porcellus; settings: in vivo, 0.5 h; outline: as §3
[19] = target: Voltage-gated inwardly rectifying potassium channel KCNH2 (Homo sapiens, UniProt Q12809); experiment: Inhibition of human ERG expressed in CHO cells by whole cell Q-patch clamp assay; assay type: cell-based
Voltage-gated inwardly rectifying potassium channel KCNH2, sequence (Q12809 whole entry): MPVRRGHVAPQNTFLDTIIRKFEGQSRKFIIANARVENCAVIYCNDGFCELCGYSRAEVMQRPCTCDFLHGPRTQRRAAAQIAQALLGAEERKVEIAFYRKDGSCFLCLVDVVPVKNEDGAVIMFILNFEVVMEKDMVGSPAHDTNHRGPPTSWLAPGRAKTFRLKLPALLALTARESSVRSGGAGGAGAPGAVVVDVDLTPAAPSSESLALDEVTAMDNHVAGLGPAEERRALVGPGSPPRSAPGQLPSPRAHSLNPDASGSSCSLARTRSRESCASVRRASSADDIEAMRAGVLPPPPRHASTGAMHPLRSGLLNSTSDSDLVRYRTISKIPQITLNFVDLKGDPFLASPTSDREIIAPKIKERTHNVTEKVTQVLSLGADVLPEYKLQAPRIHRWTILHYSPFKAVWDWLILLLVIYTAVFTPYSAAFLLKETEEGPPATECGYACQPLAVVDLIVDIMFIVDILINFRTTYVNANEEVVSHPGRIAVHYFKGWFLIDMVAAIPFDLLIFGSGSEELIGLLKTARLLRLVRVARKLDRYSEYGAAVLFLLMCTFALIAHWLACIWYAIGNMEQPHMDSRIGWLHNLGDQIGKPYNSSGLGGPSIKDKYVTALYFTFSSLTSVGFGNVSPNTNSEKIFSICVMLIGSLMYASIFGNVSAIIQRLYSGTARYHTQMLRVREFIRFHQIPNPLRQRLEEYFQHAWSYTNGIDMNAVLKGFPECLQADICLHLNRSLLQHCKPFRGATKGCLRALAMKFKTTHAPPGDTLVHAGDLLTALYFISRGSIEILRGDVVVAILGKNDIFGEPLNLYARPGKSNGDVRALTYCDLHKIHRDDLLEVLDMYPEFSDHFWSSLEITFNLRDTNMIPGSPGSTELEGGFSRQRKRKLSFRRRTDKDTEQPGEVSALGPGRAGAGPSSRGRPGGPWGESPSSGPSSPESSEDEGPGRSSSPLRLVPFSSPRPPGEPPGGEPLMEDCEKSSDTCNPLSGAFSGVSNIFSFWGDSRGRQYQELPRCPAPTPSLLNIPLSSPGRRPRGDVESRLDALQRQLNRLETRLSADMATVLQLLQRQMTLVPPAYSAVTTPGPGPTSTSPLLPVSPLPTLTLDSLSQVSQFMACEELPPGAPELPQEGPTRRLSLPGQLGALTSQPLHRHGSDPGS

[20] = Genotoxicity in mouse lymphoma cell; assay type: toxicity; settings: lymphoma cell line
[21] = Toxicity in iv dosed cynomolgus monkey assessed as maximum tolerated dose administered for 14 days; assay type: organism-based, Macaca fascicularis; settings: in vivo, time 14 day
Outline: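 Three-year-old female cynomolgus monkeys were dosed intravenously for 14 days as a 30-min infusion via the saphenous vein. MTD was assessed under repeated dosing.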

[22] = Toxicity in iv dosed Sprague-Dawley rat assessed as maximum tolerated dose administered for 4 days; assay type: organism-based; settings: in vivo, time 4 day
Outline: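 Six-week-old male and female Sprague Dawley rats received intravenous bolus doses via the tail vein for 4 days. MTD was assessed under repeated dosing.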

[23] = Plasma concentration in Hartley guinea pig at 150 mg/kg, iv measured after 30 mins by LC-MS/MS analysis; assay type: ADME, organism-based, Cavia porcellus; outline: as §4
[24] = Free plasma concentration in Hartley guinea pig serum assessed as fraction unbound at 150 mg/kg, iv measured after 30 mins by LC-MS/MS analysis; assay type: ADME, organism-based, Cavia porcellus; settings: in vivo, 0.5 h; outline: as §5
[25] = in the assay text read “LCMS assay” for “fluorescamine assay”

| SMILES | MIC [1] | MIC [2] | IC50 [3, 25] | fraction unbound at 4 h, 1 ug/ml [4] | fraction unbound at 4 h, 1 ug/ml [5] | Activity [6] | MTD [7] | IC50 [3] | other results |
| --- | --- | --- | --- | --- | --- | --- | --- | --- | --- |
| C[C@H](O)c1nccn1[C@H](CN)c1cc(-c2ccc(C#C[C@@H]3[C@H]4CN(CCCC(=O)O)C[C@@H]34)cc2)on1 | 4 µg/mL (≈ 8.17 µM) | 16 µg/mL (≈ 32.7 µM) | – | – | – | – | – | – | – |
| C[C@H](O)c1nccn1Cc1cc(-c2ccc(C#CC34CC(N)(C3)C4)cc2)no1 | 0.5 µg/mL (≈ 1.34 µM) | 2 µg/mL (≈ 5.34 µM) | 65 nM | 0.035 | 0.069 | – | – | – | – |
| C[C@H](O)c1nccn1[C@H](CN)c1cc(-c2ccc(C#CC34CC(N)(C3)C4)cc2)on1 | 0.5 µg/mL (≈ 1.24 µM) | 2 µg/mL (≈ 4.96 µM) | 279 nM | 0.103 | 0.084 | -2.48 log10CFU | 100 mg/kg | – | – |
| COCCN1CCN(c2ccc(C#Cc3cc(Cn4ccnc4[C@H](C)O)no3)cc2)CC1 | 0.25 µg/mL (≈ 0.574 µM) | 0.5 µg/mL (≈ 1.15 µM) | – | 0.09 | 0.083 | – | – | 71 nM | – |
| C[C@H](O)c1nccn1Cc1cc(-c2ccc(C#CC3(N)CC3)cc2)on1 | 0.5 µg/mL (≈ 1.44 µM) | 1 µg/mL (≈ 2.87 µM) | 46 nM | 0.07 | 0.099 | – | – | – | Activity [8]: 67% |
| C[C@H](O)c1nccn1Cc1cc(C#Cc2ccc(CCCO)cc2)on1 | 0.5 µg/mL (≈ 1.42 µM) | 2 µg/mL (≈ 5.69 µM) | – | < 0.005 | < 0.005 | – | – | 31 nM | – |
| C[C@H](O)c1nccn1Cc1cc(-c2ccc(C#C[C@H]3C[C@H](O)C3)cc2)on1 | 0.12 µg/mL (≈ 0.33 µM) | 0.25 µg/mL (≈ 0.688 µM) | – | 0.017 | 0.035 | – | – | 15 nM | Activity [8]: 0% |
| C[C@H](O)c1nccn1Cc1cc(-c2ccc(C#CC34CC(N)(C3)C4)cc2)on1 | 0.25 µg/mL (≈ 0.668 µM) | 0.5 µg/mL (≈ 1.34 µM) | 49 nM | 0.027 | 0.034 | – | – | – | Activity [8]: 0% |
| C[C@H](O)c1nccn1Cc1cc(C#Cc2ccc(OC3CN(CCCO)C3)cc2)on1 | 2 µg/mL (≈ 4.73 µM) | 8 µg/mL (≈ 18.9 µM) | – | 0.261 | 0.165 | – | – | 378 nM | – |
| C[C@H](O)c1nccn1Cc1cc(-c2ccc(C#C[C@@H]3[C@H]4CN(C=O)C[C@@H]34)cc2)on1 | 1 µg/mL (≈ 2.48 µM) | 2 µg/mL (≈ 4.97 µM) | – | 0.095 | 0.09 | -2.84 log10CFU | 100 mg/kg | 39 nM | – |
| C[C@H](O)c1nccn1[C@H](CN)c1cc(-c2ccc(C#CC3(N)CC3)cc2)on1 | 2 µg/mL (≈ 5.3 µM) | 8 µg/mL (≈ 21.2 µM) | 282 nM | – | – | – | – | – | – |
| C[C@H](O)c1nccn1Cc1cc(-c2ccc(C#CCCCO)cc2)on1 | 1 µg/mL (≈ 2.85 µM) | 2 µg/mL (≈ 5.69 µM) | – | 0.031 | 0.049 | – | – | 51 nM | – |
| C[C@H](O)c1nccn1[C@H](CN)c1cc(-c2ccc(C#C[C@@H]3[C@H]4CN(C=O)C[C@@H]34)cc2)on1 | 1 µg/mL (≈ 2.32 µM) | 2 µg/mL (≈ 4.64 µM) | – | 0.275 | 0.18 | -2.47 log10CFU | ≥ 200 mg/kg | – | Activity [9]: Toxic; Activity [10]: Toxic; Activity [11]: Toxic; concentration at 0.5 h [12]: 233 µg/mL; Cp(f) [13]: 59.4 µg/mL |
| C[C@H](O)c1nccn1[C@H](CN)c1cc(-c2ccc(C#C[C@H]3C[C@H](O)C3)cc2)on1 | 0.25 µg/mL (≈ 0.637 µM) | 1 µg/mL (≈ 2.55 µM) | < 37 nM | 0.074 | 0.07 | -1.99 log10CFU | ≥ 200 mg/kg | – | Activity [9]: Toxic; Activity [10]: Toxic; Activity [11]: Toxic; concentration at 0.5 h [14]: 90.7 µg/mL; Cp(f) [15]: 15.6 µg/mL |
| C[C@H](O)c1nccn1Cc1cc(-c2ccc(C#CC3(N)CC3)cc2)no1 | 1 µg/mL (≈ 2.87 µM) | 4 µg/mL (≈ 11.5 µM) | 193 nM | 0.115 | 0.15 | – | – | – | – |
| C[C@H](O)CN1C[C@@H]2[C@@H](C#Cc3ccc(-c4cc([C@@H](CN)n5ccnc5[C@H](C)O)no4)cc3)[C@@H]2C1 | 1 µg/mL (≈ 2.17 µM) | 4 µg/mL (≈ 8.67 µM) | – | 0.212 | 0.151 | -1.19 log10CFU | ≥ 200 mg/kg | – | Activity [9]: Toxic; Activity [10]: Toxic; Activity [11]: Toxic; concentration at 0.5 h [16]: 132 µg/mL; Cp(f) [17]: 36 µg/mL |
| C[C@H](O)c1nccn1Cc1cc(-c2ccc(C#C[C@@H]3[C@H]4CN(CCCC(=O)O)C[C@@H]34)cc2)on1 | 2 µg/mL (≈ 4.34 µM) | 4 µg/mL (≈ 8.69 µM) | – | 0.223 | 0.241 | -1.63 log10CFU | ≥ 200 mg/kg | 101 nM | Activity [9]: Non-Toxic; Activity [10]: Non-Toxic; Activity [18]: Non-Toxic; IC50 [19]: > 1 mM; Activity [20]: Non-Toxic; MTD at 336 h [21]: > 400 mg/kg; MTD at 96 h [22]: 400 mg/kg; concentration at 0.5 h [23]: 378 µg/mL; Cp(f) [24]: 87.3 µg/mL |
| COCC(O)CN1C[C@@H]2[C@@H](C#Cc3ccc(-c4cc(Cn5ccnc5[C@H](C)O)on4)cc3)[C@@H]2C1 (mixture of isomers) | 0.5 µg/mL | 0.5 µg/mL | – | 0.076 | 0.077 | – | – | 97 nM | Activity [8]: 17% |
| COCC(O)CN1C[C@@H]2[C@@H](C#Cc3ccc(-c4cc(Cn5ccnc5[C@H](C)O)no4)cc3)[C@@H]2C1 (mixture of isomers) | 0.5 µg/mL | 0.5 µg/mL | – | 0.065 | 0.082 | – | – | 71 nM | Activity [8]: 33% |
